Measured values reported in ChEMBL document CHEMBL4480390, “Cink4T, a quinazolinone-based dual inhibitor of Cdk4 and tubulin polymerization, identified via ligand-based virtual screening, for efficient anticancer therapy” (Eur J Med Chem, 2019).
Calls of active or inactive are those of the source. The rule behind the calls is not given here.

Key:
Cytochrome P450 1A2 = target: T1, Cytochrome P450 1A2 (Homo sapiens, UniProt P05177); assay: Inhibition of recombinant human CYP1A2 expressed in baker's yeast-derived microsomes using 3-cyano-7-ethoxycoumarin as substrate by fluorescence assay; type: ADME
T1 sequence (P05177 whole entry): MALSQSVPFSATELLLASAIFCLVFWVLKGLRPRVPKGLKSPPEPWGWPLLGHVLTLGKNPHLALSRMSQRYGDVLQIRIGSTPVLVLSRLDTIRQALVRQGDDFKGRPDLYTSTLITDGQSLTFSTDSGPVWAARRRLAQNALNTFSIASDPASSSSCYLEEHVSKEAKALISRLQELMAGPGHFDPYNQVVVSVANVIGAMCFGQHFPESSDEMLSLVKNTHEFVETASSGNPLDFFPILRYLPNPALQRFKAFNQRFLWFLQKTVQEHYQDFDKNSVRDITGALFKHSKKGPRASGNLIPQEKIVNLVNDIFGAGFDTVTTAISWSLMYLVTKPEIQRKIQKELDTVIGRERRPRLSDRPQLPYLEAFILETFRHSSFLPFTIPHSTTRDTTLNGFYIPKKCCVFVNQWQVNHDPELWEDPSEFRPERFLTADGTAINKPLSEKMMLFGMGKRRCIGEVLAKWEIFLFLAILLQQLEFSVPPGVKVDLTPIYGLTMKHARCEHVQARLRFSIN

MDA-MB-468 [1] = assay: Cell cycle arrest in human MDA-MB-468 cells assessed as ratio of G1 to S phase at 10.85 uM measured after 18 hrs by propidium iodide staining based flow cytometry (reference value: 2.17); type: functional
[2] = target: T2, Cyclin-dependent kinase 4/cyclin D1 (Homo sapiens) (UniProt P11802+P24385); assay: Inhibition of recombinant human N-terminal GST-tagged CDK4 (S4 to E303 residues)/Cyclin D1 (Q4 to I295 residues) expressed in sf9 cells at 10 uM using RBCTF as substrate measured after 1 hr by ADP-glo luminescence assay relative to control
CDK9/cyclin T1 = CDK9/cyclin T1 (Homo sapiens, UniProt P50750); assay: Inhibition of N-terminal GST-HIS6 fusion protein tagged human full length CDK9 (M1 to F372 residues)/N-terminal HIS6-fused human Cyclin-T1 (M1 to K726 residues) expressed in Sf9 cells using RBCTF as substrate measured after 1 hr by ADP-glo luminescence assay
A549 [3] = assay: Cell cycle arrest in human A549 cells assessed as accumulation at G0/G1 phase at 0.8 uM treated 32 hrs post mimosine addition measured after 18 hrs in presence of fresh medium by propidium iodide staining based flow cytometry (reference value: 58%); type: functional
T47D [4] = assay: Cell cycle arrest in human T47D cells assessed as increase in accumulation at S phase at 0.75 uM treated 18 hrs post serum-starvation measured after 18 hrs in presence of fresh medium containing FBS by propidium iodide staining based flow cytometry relative to control; type: functional
Calu-1 [5] = assay: Cell cycle arrest in human Calu1 cells assessed as increase in accumulation at S phase at 1.8 uM treated 18 hrs post serum-starvation measured after 18 hrs in presence of fresh medium containing FBS by propidium iodide staining based flow cytometry relative to control; type: functional
[6] = target: T2, Cyclin-dependent kinase 4/cyclin D1 (Homo sapiens); assay: Inhibition of CDK4/cyclin D1 in human T47D cells assessed as reduction in phosphorylation of pRb at Ser795 residues at 0.75 to 1.5 uM measured after 18 hrs by Western blot analysis; type: cell-based
Procedure, shortened: (§1)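 T47D cells left untreated or treated 18 h at 0.75 or 1.5 µM. Western blots probed with phospho-specific pRb antibodies (Ser780, Ser795, Ser807/811) and a total-pRb antibody; HRP-conjugated secondary for detection.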

A549 [7] = assay: Cell cycle arrest in human A549 cells assessed as accumulation at G0/G1 phase at 1.6 uM treated 32 hrs post mimosine addition measured after 18 hrs in presence of fresh medium by propidium iodide staining based flow cytometry (reference value: 58%); type: functional
Tubulin (Sus scrofa) [8] = target: T3, Tubulin (Sus scrofa) (UniProt P02554+P02550); assay: Inhibition of porcine tubulin polymerization incubated for 1 min by fluorescence based assay; type: protein assay
Procedure, shortened: (§2)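 Compounds added from 10x stocks in duplicate and warmed at 37°C ≤1 min. Ice-cold tubulin pre-mix then added. Fluorescent reporter read at ex 360/em 460 nm for 60 min. Paclitaxel served as enhancer control, CaCl2 as inhibitor control.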

T47D [9] = assay: cells; conditions: Homo sapiens, 72 h
[10] = target: Cyclin-dependent kinase 4/cyclin D1 (Homo sapiens, UniProt P11802); assay: Inhibition of recombinant human N-terminal GST-tagged CDK4 (S4 to E303 residues)/Cyclin D1 (Q4 to I295 residues) expressed in sf9 cells using RBCTF as substrate measured after 1 hr by ADP-glo luminescence assay
Procedure, shortened: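 ADP-Glo luminescence assay of Cdk4–cyclin D1 with RBCTF substrate, 200 ng enzyme, ATP 125 µM (2.5x working mix), Tris/MgCl2/BSA/DTT/MnCl2 buffer, 1 h at 21°C, then two 40-min reagent steps. IC50 from a four-parameter variable-slope sigmoidal fit of inhibition against concentration; mean ± SD from three independent experiments.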

[11] = target: T2, Cyclin-dependent kinase 4/cyclin D1 (Homo sapiens); assay: Inhibition of CDK4/cyclin D1 in human T47D cells assessed as reduction in phosphorylation of pRb at Ser807/11 residues at 1.5 uM measured after 18 hrs by Western blot analysis; type: cell-based; procedure, shortened: as §1
A549 [12] = assay: Cell cycle arrest in human A549 cells assessed as accumulation at G2/M phase at 1.6 uM measured after 18 hrs by propidium iodide staining based flow cytometry (reference value: 18%); type: functional
T47D [13] = assay: Cell cycle arrest in human T47D cells assessed as ratio of G1 to S phase at 1.5 uM measured after 18 hrs by propidium iodide staining based flow cytometry (reference value: 2.65); type: functional
Tubulin (Sus scrofa) [14] = target: T3, Tubulin (Sus scrofa); assay: Inhibition of porcine tubulin polymerization at 5 uM incubated for 1 min by fluorescence based assay; type: protein assay; procedure, shortened: as §2
Calu-1 [15] = assay: Cell cycle arrest in human Calu1 cells assessed as accumulation at G0/G1 phase at 0.9 uM treated 18 hrs post serum-starvation measured after 18 hrs in presence of fresh medium containing FBS by propidium iodide staining based flow cytometry (reference value: 69.2%); type: functional
Calu-1 [16] = assay: cells; conditions: Homo sapiens, Calu-1, 72 h
T47D [17] = assay: Cell cycle arrest in human T47D cells assessed as accumulation at sub-G1 phase at 1.5 uM treated 18 hrs post serum-starvation measured after 18 hrs in presence of fresh medium containing FBS by propidium iodide staining based flow cytometry relative to control; type: functional
MDA-MB-468 [18] = assay: cells; conditions: Homo sapiens, MDA-MB-468, 72 h
T47D [19] = assay: Cell cycle arrest in human T47D cells assessed as accumulation at sub-G1 phase at 1.5 uM measured after 18 hrs by propidium iodide staining based flow cytometry relative to control; type: functional
A549 [20] = assay: Cell cycle arrest in human A549 cells assessed as ratio of G1 to S phase at 0.8 uM treated 32 hrs post mimosine addition measured after 18 hrs in presence of fresh medium by propidium iodide staining based flow cytometry (reference value: 2.5); type: functional

T3 sequence (P02550 whole entry, looked up): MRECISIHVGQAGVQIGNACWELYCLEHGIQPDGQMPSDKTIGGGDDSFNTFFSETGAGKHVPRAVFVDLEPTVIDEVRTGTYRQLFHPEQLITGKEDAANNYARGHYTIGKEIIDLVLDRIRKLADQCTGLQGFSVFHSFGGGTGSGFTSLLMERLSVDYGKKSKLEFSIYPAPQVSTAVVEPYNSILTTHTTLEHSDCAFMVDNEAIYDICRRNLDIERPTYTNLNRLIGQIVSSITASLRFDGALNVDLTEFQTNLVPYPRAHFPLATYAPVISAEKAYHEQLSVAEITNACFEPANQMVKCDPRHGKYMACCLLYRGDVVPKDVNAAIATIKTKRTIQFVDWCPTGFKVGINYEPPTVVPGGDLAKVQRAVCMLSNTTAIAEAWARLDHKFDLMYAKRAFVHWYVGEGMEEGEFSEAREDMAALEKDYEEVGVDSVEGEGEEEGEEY
T3 sequence (P02554 whole entry, looked up): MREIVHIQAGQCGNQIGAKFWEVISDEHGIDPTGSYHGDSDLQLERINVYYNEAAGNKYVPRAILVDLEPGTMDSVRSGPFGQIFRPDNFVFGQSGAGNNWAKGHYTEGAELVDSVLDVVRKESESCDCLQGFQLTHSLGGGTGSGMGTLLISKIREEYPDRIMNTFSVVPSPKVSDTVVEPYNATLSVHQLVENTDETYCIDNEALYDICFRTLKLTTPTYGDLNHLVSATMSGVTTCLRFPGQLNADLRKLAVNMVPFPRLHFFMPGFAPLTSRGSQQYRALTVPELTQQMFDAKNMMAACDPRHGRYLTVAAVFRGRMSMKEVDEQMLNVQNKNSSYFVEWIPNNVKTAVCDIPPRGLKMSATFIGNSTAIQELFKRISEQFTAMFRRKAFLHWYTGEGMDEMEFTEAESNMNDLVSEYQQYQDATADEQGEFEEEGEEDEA
CDK9/cyclin T1, sequence (O60563 whole entry, the tested form may be a part): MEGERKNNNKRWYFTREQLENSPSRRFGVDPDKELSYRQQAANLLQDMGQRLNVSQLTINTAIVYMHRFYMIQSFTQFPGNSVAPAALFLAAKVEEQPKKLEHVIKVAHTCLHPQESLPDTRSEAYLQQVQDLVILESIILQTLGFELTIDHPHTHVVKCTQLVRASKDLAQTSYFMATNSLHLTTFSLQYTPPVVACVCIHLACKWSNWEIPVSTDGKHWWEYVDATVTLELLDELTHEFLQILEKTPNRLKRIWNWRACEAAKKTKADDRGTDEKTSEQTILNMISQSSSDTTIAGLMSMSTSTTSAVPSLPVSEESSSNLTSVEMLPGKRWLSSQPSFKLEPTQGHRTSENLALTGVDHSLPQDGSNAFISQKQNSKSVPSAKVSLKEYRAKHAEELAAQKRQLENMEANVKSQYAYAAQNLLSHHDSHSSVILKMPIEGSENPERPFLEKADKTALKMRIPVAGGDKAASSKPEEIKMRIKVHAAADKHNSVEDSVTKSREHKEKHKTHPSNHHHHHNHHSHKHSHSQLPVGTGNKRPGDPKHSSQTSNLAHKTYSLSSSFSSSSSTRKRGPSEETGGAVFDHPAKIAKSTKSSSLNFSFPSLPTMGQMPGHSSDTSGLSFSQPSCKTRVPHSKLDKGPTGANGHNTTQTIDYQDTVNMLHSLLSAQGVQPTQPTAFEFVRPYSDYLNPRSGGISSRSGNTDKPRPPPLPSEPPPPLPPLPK
CDK9/cyclin T1, sequence (P50750 whole entry, the tested form may be a part): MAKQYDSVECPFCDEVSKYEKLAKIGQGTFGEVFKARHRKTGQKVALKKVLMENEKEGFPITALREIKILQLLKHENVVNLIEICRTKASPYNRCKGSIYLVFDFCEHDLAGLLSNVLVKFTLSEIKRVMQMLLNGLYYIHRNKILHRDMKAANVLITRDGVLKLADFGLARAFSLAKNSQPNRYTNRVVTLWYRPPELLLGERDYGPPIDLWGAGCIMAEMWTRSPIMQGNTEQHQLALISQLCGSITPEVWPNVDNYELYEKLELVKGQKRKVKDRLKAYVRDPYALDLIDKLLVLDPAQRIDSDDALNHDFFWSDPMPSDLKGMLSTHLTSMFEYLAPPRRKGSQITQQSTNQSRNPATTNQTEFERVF
Cyclin-dependent kinase 4/cyclin D1, sequence (P11802 whole entry, the tested form may be a part): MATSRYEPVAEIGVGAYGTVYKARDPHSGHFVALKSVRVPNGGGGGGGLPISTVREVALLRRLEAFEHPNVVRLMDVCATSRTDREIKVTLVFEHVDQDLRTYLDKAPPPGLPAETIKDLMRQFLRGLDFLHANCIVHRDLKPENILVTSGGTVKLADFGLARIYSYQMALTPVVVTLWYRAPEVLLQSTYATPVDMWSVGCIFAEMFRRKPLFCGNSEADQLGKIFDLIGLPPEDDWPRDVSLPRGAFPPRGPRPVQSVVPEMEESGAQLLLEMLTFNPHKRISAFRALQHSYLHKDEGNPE
Cyclin-dependent kinase 4/cyclin D1, sequence (P24385 whole entry, further chain, the tested form may be a part): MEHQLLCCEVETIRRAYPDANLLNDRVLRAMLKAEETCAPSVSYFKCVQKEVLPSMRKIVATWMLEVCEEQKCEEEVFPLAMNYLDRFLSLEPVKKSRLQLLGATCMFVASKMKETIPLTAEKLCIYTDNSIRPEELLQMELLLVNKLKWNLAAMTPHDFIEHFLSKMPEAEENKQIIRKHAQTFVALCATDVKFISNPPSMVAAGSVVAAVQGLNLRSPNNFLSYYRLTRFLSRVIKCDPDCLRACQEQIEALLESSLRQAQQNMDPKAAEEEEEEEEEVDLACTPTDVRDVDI

IC50 (Cytochrome P450 1A2): > 5000 nM | inhibition [2]: 95% | IC50 (CDK9/cyclin T1): > 100000 nM | inhibition [6]: Active | inhibition (Tubulin (Sus scrofa) [8]): Dose-dependent effect | EC50 (T47D [9]): 750 nM | IC50 [10]: 470 nM | inhibition [11]: Active | inhibition (Tubulin (Sus scrofa) [14]): Active | EC50 (Calu-1 [16]): 900 nM | EC50 (MDA-MB-468 [18]): 10800 nM
Structure (SMILES): O=C(COc1ccc(-c2nc3ccccc3c(=O)[nH]2)cc1)Nc1cccc(Cl)c1
Ratio (MDA-MB-468 [1]): 3.46 | Activity (A549 [3]): 36% | Activity (T47D [4]): 2.13% | Activity (Calu-1 [5]): -0.8% | Activity (A549 [7]): 12% | Activity (A549 [12]): 70% | Ratio (T47D [13]): 12 | Activity (Calu-1 [15]): 75% | Activity (T47D [17]): 18.6% | Activity (T47D [19]): 20% | Ratio (A549 [20]): 1.07
